Assays:
Serratia marcescens = test: Minimum inhibitory concentration against Serratia marcescens; assay type: functional
Method in brief: (§1)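 Agar dilution on defined peptide susceptibility medium with peptide in serial twofold dilutions. Strains subcultured on blood or chocolate agar. Inoculum from overnight culture in liquid peptide medium, diluted to approx 1×10^7 cfu/mL, applied by Steers replicator. Plates incubated overnight at 37 °C. MIC taken as lowest concentration permitting fewer than ten colonies at 16–18 h.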

Salmonella typhimurium [1] = test: Minimum inhibitory concentration against Salmonella Typhimurium
Shigella flexneri = test: Minimum inhibitory concentration against Shigella flexneri; assay type: functional; method in brief: as §1
Morganella morganii = test: Minimum inhibitory concentration against Morganella morganii; assay type: functional; method in brief: as §1
Klebsiella aerogenes = test: Minimum inhibitory concentration against Enterobacter aerogenes; assay type: functional; method in brief: as §1
Pseudomonas aeruginosa = test: Minimum inhibitory concentration against Pseudomonas aeruginosa; assay type: functional; method in brief: as §1
Streptococcus agalactiae = test: Minimum inhibitory concentration against Streptococcus agalactiae; assay type: functional
Method in brief: (§2)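 Agar dilution on defined peptide susceptibility medium with hemin (25 μg/mL), NAD (25 μg/mL) and Isovitalex (1%) added, peptide in serial twofold dilutions. Colonies from overnight chocolate or blood agar resuspended in liquid peptide medium to 10⁸ cfu/mL, applied by Steers replicator. Incubation overnight at 37 °C under 7% CO₂. MIC: lowest concentration giving fewer than ten colonies at 16–18 h.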

Enterobacter cloacae = test: Minimum inhibitory concentration against Enterobacter cloacae; assay type: functional; method in brief: as §1
[2] = test system: Staphylococcus epidermidis; test: Minimum inhibitory concentration against Staphylococcus epidermidis; assay type: functional; method in brief: as §1
Haemophilus influenzae = test: Minimum inhibitory concentration against Hemophilus influenzae; assay type: functional; method in brief: as §2
Streptococcus pyogenes = test: Minimum inhibitory concentration against Streptococcus pyogenes; assay type: functional; method in brief: as §2
Enterococcus faecalis = test: Minimum inhibitory concentration against Streptococcus faecalis; assay type: functional; method in brief: as §1
Proteus mirabilis = test: Minimum inhibitory concentration against Proteus mirabilis; assay type: functional; method in brief: as §1
Escherichia coli = test: Minimum inhibitory concentration against Escherichia coli; assay type: functional; method in brief: as §1
Klebsiella pneumoniae = test: Minimum inhibitory concentration against Klebsiella pneumoniae; assay type: functional; method in brief: as §1
Staphylococcus aureus = test: Minimum inhibitory concentration against Staphylococcus aureus; assay type: functional; method in brief: as §1
Salmonella typhimurium [3] = test: Minimum inhibitory concentration against Salmonella Typhimurium; assay type: functional, Salmonella enterica subsp. enterica serovar Typhimurium; conditions: Salmonella enterica; method in brief: as §1

Compound | MIC (Serratia marcescens) [µg/mL] | MIC (Salmonella typhimurium [1]) [µg/mL] | MIC (Shigella flexneri) [µg/mL] | MIC (Morganella morganii) [µg/mL] | MIC (Klebsiella aerogenes) [µg/mL] | MIC (Pseudomonas aeruginosa) [µg/mL] | MIC (Streptococcus agalactiae) [µg/mL] | MIC (Enterobacter cloacae) [µg/mL] | MIC [2] [µg/mL] | MIC (Haemophilus influenzae) [µg/mL] | MIC (Streptococcus pyogenes) [µg/mL] | MIC (Enterococcus faecalis) [µg/mL] | MIC (Proteus mirabilis) [µg/mL] | MIC (Escherichia coli) [µg/mL] | MIC (Klebsiella pneumoniae) [µg/mL] | MIC (Staphylococcus aureus) [µg/mL] | MIC (Salmonella typhimurium [3]) [µg/mL]
C[C@H](N)C(=O)N[C@@H](C)C(=O)O.O=C(O)C(F)(F)F | > 100 | > 100 | > 100 | > 100 | > 100 | > 100 | > 100 | > 100 | > 100 | > 100 | > 100 | > 100 | > 100 | > 100 | > 100 | > 100 | –
CSCC[C@H](N)C(=O)N[C@@H](CCl)C(=O)O.O=C(O)C(F)(F)F | 50 | – | > 100 | 50 | 6.25 | > 100 | 0.2 | 6.25 | 0.025 | 0.78 | > 100 | 0.39 | 100 | 1.56 | > 100 | 0.025 | > 100
C#CC[C@H](N)C(=O)N[C@@H](C)C(=O)O.O=C(O)C(F)(F)F | > 100 | – | > 100 | > 100 | > 100 | > 100 | > 100 | > 100 | 1.56 | > 100 | > 100 | > 100 | > 100 | > 100 | > 100 | > 100 | > 100
C#CC[C@@H](N)C(=O)N[C@@H](C)C(=O)O.O=C(O)C(F)(F)F | > 100 | – | > 100 | > 100 | > 100 | > 100 | > 100 | > 100 | > 100 | > 100 | > 100 | > 100 | > 100 | > 100 | > 100 | > 100 | > 100
C[C@H](NC(=O)[C@@H](N)CCl)C(=O)O.O=C(O)C(F)(F)F | > 100 | – | > 100 | > 100 | > 100 | > 100 | 0.39 | > 100 | 0.025 | > 100 | > 100 | > 100 | > 100 | > 100 | > 100 | 0.05 | > 100

Reference: ChEMBL document CHEMBL1122413, “Chloralanyl and propargylglycyl dipeptides. Suicide substrate containing antibacterials” (1983)
